SENP1 FRET inh: blocks the human SENP1 SUMO protease catalytic domain | 0.21% of 360,000 active | inhibition, % at 10 µM | recombinant SENP1 catalytic domain, CyPet-SUMO1-YPet FRET cleavage;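 active = inhibition at least 30% at 10 µM, raw YFP signal under a set limit, fluorescence ratio 0.5 to 1.5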
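Test system: human SENP1 catalytic domain; medium: Tris pH 8 buffer plus EDTA, NaCl, BME, BSA, NP40, catalase; incubation: 50 min reaction at room temperature; technique: FRET, CFP and YFP emission; controls: no-enzyme low control and enzyme-plus-DMSO high control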
SENP8 block-1: SENP8 protease inhibition; purified SENP8, Z-RLRGG-aminoluciferin cleavage, luminescence; inhibition, % at 10 µM; 1.2% of 330,000 active; in the data active = inhibition above about 50%
SENP7 block: SENP7 protease inhibition | Q9BQF6 | recombinant SENP7, Z-RLRGG-aminoluciferin luminescence, 40 min | inhibition, % at 5 µM | 1.5% of 330,000 active | AID 434973;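 active = inhibition above about 50% at the single test dose, limit read from the data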
SENP8 block-2: blocks human SENP8 cleavage of Nedd8 substrate; Q96LD8; recombinant SENP8, Nedd8 substrate fluorescence; inhibition, % at 20 µM; 0.64% of 360,000 active; AID 602440; in the data active = inhibition mostly above about 40%, no sharp cut-off; inactive = mostly below about 27%
SENP6 inh: SENP6 protease inhibition; inhibition, % at 10 µM; Q9GZR1; 1.8% of 330,000 active; Recombinant SENP6 catalytic domain, aminoluciferin luminescence; AID 2599;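 active = inhibition above about 50% at the single tested dose, limit read from the data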
Target sequence (Q9GZR1 628-1112 limits assumed): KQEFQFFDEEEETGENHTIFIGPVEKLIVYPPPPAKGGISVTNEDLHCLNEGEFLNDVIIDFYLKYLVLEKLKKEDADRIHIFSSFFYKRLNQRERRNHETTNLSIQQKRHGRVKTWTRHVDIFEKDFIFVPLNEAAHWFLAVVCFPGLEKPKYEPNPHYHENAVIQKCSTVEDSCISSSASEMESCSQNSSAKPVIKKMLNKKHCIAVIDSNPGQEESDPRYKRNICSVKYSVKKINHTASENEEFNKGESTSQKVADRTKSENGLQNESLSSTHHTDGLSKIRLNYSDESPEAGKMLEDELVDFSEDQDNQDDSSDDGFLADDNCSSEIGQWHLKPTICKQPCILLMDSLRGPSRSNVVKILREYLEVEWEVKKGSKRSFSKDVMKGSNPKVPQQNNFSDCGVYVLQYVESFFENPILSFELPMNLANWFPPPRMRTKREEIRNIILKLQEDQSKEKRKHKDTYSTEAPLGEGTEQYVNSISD
SENP8 conf: confirmation of human SENP8 protease inhibitors; AID 624319; 15% of 1,400 active; shares compounds with SENP8 block-2; inhibition, % at 25 µM; purified SENP8, Nedd8-AMC/pro-Nedd8 cleavage fluorescence, 30 min; in the data active = inhibition mostly above about 39%, no sharp cut-off; inactive = mostly below about 34%
A number is an active result; – = inactive; · = no result given. Most compounds without a hit are left out; they make up all but 2.5% or so of the library.

SMILES	SENP1 FRET inh	SENP8 block-1	SENP7 block	SENP8 block-2	SENP6 inh	SENP8 conf
COC(=O)Nc1ccc(S(=O)(=O)NC2CCS(=O)(=O)C2)cc1 (centres undefined)	–	–	–	45	–	–
CC(=O)Nc1ccc(C(=O)OCc2ccccc2Br)cc1	–	–	–	–	–	·
C[C@@H]1CN([C@@H](C)CO)C(=O)CCCn2nncc2CO[C@@H]1CN(C)C(=O)NC1CCCCC1	–	·	·	–	·	·
COc1ccc(-n2cnc3cc([N+](=O)[O-])ccc32)cc1	–	·	·	–	·	·
O=C1c2ccccc2C(=O)N1c1ccccc1	–	·	·	42	·	–
Cc1ccc(S(=O)(=O)N2CC3(O)CN(C(=O)OC(C)C)N(C(=O)OC(C)C)CC3(OC(=O)Nc3cccs3)C2)cc1 (centres undefined)	–	·	·	–	·	·
C=CC(C)(O)CCC=C(C)C (centres undefined)	–	–	–	41	–	–
CC1=C(/C=N/Nc2ccc([N+](=O)[O-])cc2[N+](=O)[O-])C(C)(C)CCC1	–	–	–	46	–	–
CCOc1ccc(S(=O)(=O)Nc2ccc(C(=O)N/N=C/c3c(C)nn(-c4ccccc4)c3N3CCCC3)cc2)cc1	–	–	–	–	–	·
Cc1nc(C)n(C)c(=O)c1-c1ccccc1	–	–	–	40	–	–
Cc1ccc(NNC(=O)c2c(C)noc2C)cc1Cl	–	–	–	54	–	–
O=Nc1c(-c2ccccc2)[nH]n(-c2ccccc2)c1=O	–	–	–	47.3	–	–
O=C(Nc1cccc(F)c1)Nc1ccc(Cl)cn1	–	–	–	–	–	·
COc1c(/C=N/Nc2ccc([N+](=O)[O-])cc2[N+](=O)[O-])c(C)nn1-c1ccccc1	–	–	–	62	–	–
Nc1c(Cl)cc(-c2[nH]c3cc(C(=O)NCCO)ccc3c(=O)c2O)cc1Cl	–	–	–	–	–	·
Cc1ccc(/C=N/N2C(=S)SC(C)(C)C2N(O)C(=O)Nc2ccc([N+](=O)[O-])cc2)cc1 (centres undefined)	–	–	–	40	–	–
CCC(C(=O)OCCOCCN(CC)CC)c1ccccc1 (centres undefined)	–	–	–	–	–	·
c1ccc2c(c1)COc1c3ncccc3nn1-2	–	·	·	–	·	·
CC(C)(C)c1ccc(CC(=O)N2CCC2(C)C(=O)NS(=O)(=O)c2ccc(F)cc2F)cc1 (centres undefined)	–	·	·	–	·	·
CCCCNC(=O)C[C@@H]1C[C@@]2(C(=O)OCC)CCC=C2N(CCC2=CCCCC2)C1=O	–	·	·	–	·	·
NS(=O)(=O)c1ccc(N/N=C/c2ccc[nH]2)c([N+](=O)[O-])c1	–	–	–	35.2	–	–
COc1ccc(/C=N\Nc2ccc([N+](=O)[O-])cc2[N+](=O)[O-])c(C(=O)O)c1OC	–	–	–	48	–	–
COCCN1CCC(CNCc2c(C(=O)N3CCCCC3)nc3c(C)cccn23)C1 (centres undefined)	–	–	–	–	–	·
Cc1ccc(-n2[nH]c(C)c(/C=N/Nc3ccc([N+](=O)[O-])cc3[N+](=O)[O-])c2=O)cc1C	–	–	–	40	–	–
CCOc1ccc(N(CC(=O)NC2CCCCC2)C(=O)Cn2nnc(-c3ccc(C)o3)n2)cc1	–	–	–	–	–	·
SMILES	SENP1 FRET inh	SENP8 block-1	SENP7 block	SENP8 block-2	SENP6 inh	SENP8 conf
Cc1ccc(C)c(C(=O)COC(=O)c2cccc(N3C(=O)c4c(C)nc5ccccc5c4C3=O)c2)c1	–	–	–	42	–	–
Fc1ccc(CSc2nc3ncccc3[nH]2)cc1	–	–	–	–	–	·
O=C(NCc1ccc2c(c1)OCO2)C1CC(c2cccc(Br)c2)=NO1 (centres undefined)	–	–	–	40.3	–	–
Cc1ccc(-c2cc(C(=O)N/N=C/c3c[nH]c4ccccc34)n[nH]2)o1	–	–	–	–	–	·
CCOc1ccc(OCCCCN2CCCC2)cc1	–	–	–	42.0	–	–
COC(=O)/C(=C/Nc1ccc(O)cc1)[N+](=O)[O-]	–	–	–	74	–	–
Cc1cc(=O)n2[nH]c(Nc3cccc(Cl)c3)nc2n1	–	–	–	–	–	·
O=S1(=O)CC(N2CC=CC2)CN1C1CCCCC1 (centres undefined)	–	·	·	41.2	·	35.8
Cc1ccnc(NC(=O)CSc2nnc3c(n2)[nH]c2ccccc23)c1	·	–	–	·	–	·
O=C(Cc1n[nH]c(=O)[nH]c1=O)N/N=C/c1ccccc1	–	–	–	–	–	·
c1cncc(Nc2nc(-c3cccs3)cs2)c1	–	–	–	–	–	·
CCN(CC)S(=O)(=O)c1ccc(N2CCN(c3cccc(OC)c3)CC2)c([N+](=O)[O-])c1	–	–	–	43	–	–
CC/C(=N/Nc1ccccc1C)c1cnnc(SC)n1	–	–	–	–	–	·
O=C(O)c1ccccc1NS(=O)(=O)c1cccc(NS(=O)(=O)c2cc(Br)ccc2Br)c1	–	–	–	–	–	·
O=C(CCn1ccc2cc(S(=O)(=O)N3CCCC3)ccc21)NCc1cccc(F)c1	–	–	–	–	–	·
CCCNC(=O)C1(C)CCCN(Cc2cccs2)C1 (centres undefined)	–	·	·	–	·	·
CC(C)[C@H](NC(=O)N1c2ccccc2NC(=O)[C@@H]1C(C)C)C(=O)N[C@@H](Cc1ccccc1)C(=O)O	–	–	–	53.6	–	–
C/C(=N\NC(=O)c1ccc(CSc2nc(C)cc(C)n2)cc1)c1ccco1	–	–	–	–	–	·
Cc1ccc(NS(=O)(=O)c2ccc(C(=O)NCCCN3CCCC3=O)cc2)cc1	–	–	–	–	–	·
COc1ccccc1NS(=O)(=O)c1ccc(N/N=C/c2c(C)nn(-c3ccccc3)c2N2CCCC2)c([N+](=O)[O-])c1	–	–	–	45	–	–
O=[N+]([O-])c1ccc(N/N=C/c2c[nH]c3ccccc23)cc1	–	–	–	52	–	–
O=C(COc1cc(Cl)ccc1Cl)Nc1nnc(C2CC2)s1	–	–	–	–	–	·
CC1=CC(C)C(=O)N(C)C(C)=C1 (centres undefined)	–	·	·	–	·	·
COc1cc(CN2C(=O)C(C)ON=C2c2cccs2)cc(OC)c1 (centres undefined)	–	·	·	–	·	·
O=C(O)c1ccccc1S(=O)(=O)NCC(O)COC1CCCCC1 (centres undefined)	–	–	–	43	–	–
COc1ccc(N=Cc2c(O)c3ccccc3n2C(C)=O)cc1	–	–	–	–	–	·
O=C1c2ccccc2C(=O)c2c1ccc1c(=O)n(-c3ccccc3)[nH]c21	–	–	–	–	–	·
COc1ccc(CCN2CC34C=CC(O3)C(C(=O)NCc3ccccc3Cl)C4C2=O)cc1OC (centres undefined)	–	–	–	47	–	–
CC(=O)Nc1cc([N+](=O)[O-])ccc1N1CCOCC1	–	–	–	–	–	·
COc1cc(C(=O)OC2CC3CCC2(C)C3(C)C)ccc1OC(C)=O (centres undefined)	–	–	–	61.5	–	–

Source: PubChem
